In ChEMBL document CHEMBL4004814, “In Vitro and in Vivo Evaluation of Fully Substituted (5-(3-Ethoxy-3-oxopropynyl)-4-(ethoxycarbonyl)-1,2,3-triazolyl-glycosides as Original Nucleoside Analogues to Circumvent Resistance in Myeloid Malignancies” (J Med Chem, 2017) one finds IC50, Activity and EC50 data, which are given here for 24 compounds.

The source made the active and inactive calls. No cut-off for these calls is given here.

One may read the IC50 as the point on the concentration scale where inhibition reaches its midpoint. A low value points to higher potency. Broadly, the EC50 is the concentration at which the effect is half-maximal. A lower EC50 goes with greater potency.

Holding throughout (format): functional, cell-based
Experiment [1] deals with K562. The experiment is described as follows: Antileukemic activity against human K562 cells after 48 hrs by XTT assay. As to conditions: K562, 48 h. The gist of the method:
(§1)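 XTT read-out of mitochondrial metabolism after 48 h incubation with compound (up to 10 µM in first screen). XTT reagent added to cells, formazan absorbance read at 490 nm. Each assay run in quadruplicate. IC50 derived; standard deviation reported. Resistant K562 line obtained by chronic imatinib exposure for 6 months.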

The subject of experiment [2] is SKM1-S. In words: Induction of apoptosis in human SKM1-S cells assessed as caspase 3 cleavage at 1 uM by Western blot method.
Experiment [3] relates to SKM1-R. In words: Induction of apoptosis in human SKM1-R cells assessed as caspase 3 cleavage at 10 uM by Western blot method.
Experiment [4] is described as follows: Antiproliferative activity against human SKM1-R cells after 48 hrs by DAPI-staining-based flow cytometric method. The gist of the method: (§2)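 Flow cytometry of DAPI incorporation after 48 h incubation with compound; DL50 derived. SKM1 grown in RPMI with 10% FCS at 37°C, 5% CO2, with penicillin/streptomycin.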
On the technique in general: Flow cytometry measures light scatter and fluorescence of single cells or particles in a stream.

Experiment [5] in a line: Antiproliferative activity against human SKM1-R cells after 48 hrs by XTT assay. (In general: Formazan colour is commonly taken as a measure of viable cells.)
Experiment [6] in a line: Antiproliferative activity against human SKM1-S cells after 48 hrs by XTT assay. The gist of the method: as §1
Experiment [7] is described as follows: Antiproliferative activity against human SKM1-S cells after 48 hrs by DAPI-staining-based flow cytometric method. An outline of the steps: as §2

With `CCOC(=O)C#Cc1c(C(=O)OCC)nnn1[C@@H]1O[C@H](CO)[C@H]2O[C@@](C)(c3ccccc3)O[C@H]21`, the IC50 in experiment [1] is 500 nM. That is a sub-micromolar value.
Compound `CCOC(=O)C#Cc1c(C(=O)OCC)nnn1[C@H]1O[C@@H](COC(C)=O)[C@H](OC(C)=O)[C@@H]1OC(C)=O` gave a half-inhibitory concentration (IC50) in experiment [1] of 200 nM.
With `CCOC(=O)C#Cc1c(C(=O)OCC)nnn1[C@@H]1O[C@H](COC)[C@@H](OC)[C@H]1OC`, the IC50 in experiment [1] turned out to be 800 nM.
As to `CCOC(=O)c1nnn([C@@H]2O[C@H](CO)[C@H]3OC(C)(C)O[C@H]32)c1C#Cc1ccc(F)cc1`, the IC50 in experiment [1] is above 10000 nM.
`COC(=O)c1nnn([C@@H]2O[C@H](CO)[C@H]3OC(C)(C)O[C@H]32)c1I` yielded an IC50 in experiment [1] above 10000 nM.
Consider `Nc1ncn([C@@H]2O[C@H](CO)[C@@H](O)[C@H]2O)c(=O)n1` [AZACITIDINE], for which the result in experiment [2] was Active. Besides, the outcome in experiment [3] was inactive. For the same compound, the results for the EC50 in experiment [4] and in experiment [7] were above 10000 nM and 510 nM, respectively. In addition, the figures for the IC50 in experiment [5] and in experiment [6] were above 10000 nM and 500 nM, respectively.
In experiment [1], `NC(=O)c1ncn([C@@H]2O[C@H](CO)[C@@H](O)[C@H]2O)c1N` [ACADESINE] registered a half-inhibitory concentration (IC50) of 800000 nM.
In experiment [1], `CCOC(=O)C#Cc1c(C(=O)OCC)nnn1[C@H]1C[C@H](OC(C)=O)[C@@H](COC(C)=O)O1` returned a half-maximal inhibitory concentration (IC50) of 200 nM.
Still for that read-out and setting: the value for `CCOC(=O)c1nnn([C@@H]2O[C@H](CO)[C@H]3OC(C)(C)O[C@H]32)c1I` was above 10000 nM; that for `CCOC(=O)C#Cc1c(C(=O)OCC)nnn1[C@@H]1O[C@H](COC(C)=O)[C@@H](OC(C)=O)[C@H]1OC(C)=O` was 700 nM.
Still for that read-out and setting: the result for `CCOC(=O)c1nnn([C@@H]2O[C@H](COC(C)=O)[C@@H](OC(C)=O)[C@H]2OC(C)=O)c1C(=O)c1ccco1` reads above 10000 nM; that for `COC(=O)C#Cc1c(C(=O)OC)nnn1[C@@H]1O[C@H](CO)[C@H]2OC(C)(C)O[C@H]21`, 1450 nM.
Turning to `CCOC(=O)C#Cc1c(C(=O)OCC)nnn1[C@@H]1O[C@H](COC)[C@H]2OC(C)(C)O[C@H]21`, the IC50 in experiment [1] came out at 550 nM.
Compound `CCOC(=O)c1nnn([C@@H]2O[C@H](COC(C)=O)[C@@H](OC(C)=O)[C@H]2OC(C)=O)c1C(=O)c1cccs1` registered an IC50 in experiment [1] above 10000 nM.
`CC(C)(C)OC(=O)C#Cc1c(C(=O)OC(C)(C)C)nnn1[C@@H]1O[C@H](CO)[C@H]2OC(C)(C)O[C@H]21`: 1150 nM corresponded to half-maximal inhibition in experiment [1] (IC50). This counts as single-digit micromolar.
Turning to `CCOC(=O)c1nnn([C@@H]2O[C@H](COC(C)=O)[C@@H](OC(C)=O)[C@H]2OC(C)=O)c1-c1cccs1`, in experiment [1], the IC50 was above 10000 nM.
Compound `CCOC(=O)c1nnn([C@@H]2O[C@H](COC(C)=O)[C@@H](OC(C)=O)[C@H]2OC(C)=O)c1I` gave a 50% inhibitory concentration (IC50) in experiment [1] above 10000 nM.
As for `CCCCCCCC#Cc1c(C(=O)OCC)nnn1[C@@H]1O[C@H](CO)[C@H]2OC(C)(C)O[C@H]21`, in experiment [1], the IC50 is above 10000 nM.
In the case of `CC(=O)OC[C@H]1O[C@@H](n2nnc(C(=O)OC(C)(C)C)c2C#CC(=O)OC(C)(C)C)[C@H](OC(C)=O)[C@@H]1OC(C)=O`, half-maximal inhibition in experiment [1] (IC50) required 2500 nM.
Compound `CCOC(=O)c1nnn([C@@H]2O[C@H](COC(C)=O)[C@@H](OC(C)=O)[C@H]2OC(C)=O)c1C(=O)c1ccc(C)cc1` yielded a 50% inhibitory concentration (IC50) in experiment [1] above 10000 nM.
`CCCC1(CCC)O[C@@H]2[C@H](O1)[C@@H](CO)O[C@H]2n1nnc(C(=O)OCC)c1C#CC(=O)OCC`: the half-maximal inhibitory concentration (IC50) in experiment [1] is 150 nM.
In experiment [1], `CCOC(=O)C#Cc1c(C(=O)OCC)nnn1[C@@H]1O[C@H](COC(C)=O)[C@H]2OC(C)(C)O[C@H]21` gave an IC50 of 500 nM.
`CCOC(=O)C#Cc1c(C(=O)OCC)nnn1[C@@H]1O[C@H](COC(C)=O)[C@H](OC(C)=O)[C@H]1OC(C)=O`: in experiment [1], the IC50 came to 200 nM.
In the case of `COC(=O)C#Cc1c(C(=O)OC)nnn1[C@@H]1O[C@H](COC(C)=O)[C@H]2OC(C)(C)O[C@H]21`, the 50% inhibitory concentration (IC50) in experiment [1] came to 150 nM.
